We go through two compounds from ChEMBL document CHEMBL3779846, “Evaluation of toxicity on epithelial and tumor cells of biaryl dipeptide tyrosines” (Eur J Med Chem, 2016).

For data set [1], the system named is SK-MEL-28. Description: Induction of mitochondrial membrane potential depolarization in human SK-MEL-28 cells at 200 uM after 24 hrs by JC-1 staining based flow cytometry. The class given is functional, cell-based. The method, boiled down: (§1)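 Cells were kept in […] with 10% FBS at 37 C and 5% CO2. They were plated at 1 × 10⁴ cells/well and treated after adhesion. They were then PBS-washed and stained with JC-1 ([…]) for 30 min at 37 C, then trypsinized and centrifuged. Flow cytometry acquired 10,000 events (excitation 488 nm, emission 529/590 nm). Read-out was the ratio of mean green to red fluorescence, from two independent assays.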
(In general: Flow cytometry measures light scatter and fluorescence of single cells or particles in a stream.)

The test system of data set [2] is HUVEC. In words: Induction of mitochondrial membrane potential depolarization in HUVEC at 200 uM after 24 hrs by JC-1 staining based flow cytometry. The format is cell-based. Particulars: human. The method, boiled down:
as §1

Data set [3] deals with SK-MEL-28. Description: Induction of apoptosis in human SK-MEL-28 cells at 0.1 to 1 uM after 48 hrs by Annexin V-FITC/propidium iodide staining-based flow cytometry. The format is functional, cell-based. The method, boiled down:
(§2)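 After adhesion, 1 × 10⁴ cells/well were exposed for 48 h with medium control and 0.1% DMSO vehicle. Cells washed with PBS, trypsinized and centrifuged (600 × g, 10 min). Stained with FITC-Annexin V (1:100 in binding buffer, 30 min) and propidium iodide, then read by flow cytometry for apoptotic, late apoptotic and necrotic fractions; three independent assays.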

In data set [4] the test system is SK-MEL-28. Description: Cytotoxicity against human SK-MEL-28 cells assessed as impairment in cell metabolism at 0.1 to 1 uM after 24 to 48 hrs by MTT assay. The format is functional, cell-based. In a few lines:
(§3)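 Cells maintained in […] with 10% FBS at 37 C, 5% CO2. 1 × 10³ cells/well plated, allowed 24 h adhesion, then treated in medium for 14, 24 or 48 h; vehicle 0.1% DMSO, 10% DMSO positive control. MTT converted to formazan, dissolved in DMSO, read at 570 nm. Expressed as % of untreated (RPMI-only) control; mean of three independent assays.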
On the technique in general: Tetrazolium dyes change colour on reduction, which living cells bring about.

Data set [5] deals with HUVEC. Description: Cytotoxicity against HUVEC assessed as impairment in cell metabolism at 0.1 to 1 uM after 24 to 48 hrs by MTT assay. The class given is ADME, cell-based. Particulars: human. The method, boiled down: as §3
The subject of data set [6] is SK-MEL-28. Description: Induction of mitochondrial membrane potential depolarization in human SK-MEL-28 cells at 0.1 to 1 uM after 48 hrs by JC-1 staining based flow cytometry. The class given is functional, cell-based. In a few lines:
(§4)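 1 × 10⁴ cells/well exposed 48 h after adhesion; medium control and 0.1% DMSO vehicle. Washed, stained with JC-1 for 30 min at 37 C, 5% CO2, then trypsinized and run on flow cytometry, 10,000 events; excitation 488 nm, emission 529 and 590 nm. Valinomycin positive control. Output: green-to-red mean fluorescence ratio; two independent assays.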

The subject of data set [7] is HUVEC. Description: Induction of mitochondrial membrane potential depolarization in HUVEC at 0.1 to 1 uM after 48 hrs by JC-1 staining based flow cytometry. The class given is cell-based. Particulars: human. In a few lines:
as §4

Data set [8] has as its system SK-MEL-28. Description: Cytotoxicity against human SK-MEL-28 cells assessed as reduction in cell proliferation at 0.1 to 1 uM after 14 to 48 hrs by trypan blue staining based haemocytometer method. The class given is functional. The method, boiled down: (§5)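 1 × 10⁴ cells/well in […] plus 10% FBS, treated after adhesion for 14, 24 or 48 h alongside medium control, 0.1% DMSO vehicle and 10% DMSO positive control. Cell number counted by trypan blue exclusion under optical microscopy; three independent assays.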

Data set [9] deals with HUVEC. In words: Cytotoxicity against HUVEC assessed as reduction in cell proliferation at 0.1 to 1 uM after 14 to 48 hrs by trypan blue staining based haemocytometer method. Particulars: human. The method, boiled down:
as §5

Data set [10] relates to SK-MEL-28. Description: Induction of apoptosis in human SK-MEL-28 cells assessed as increase in late apoptotic cells at 0.1 to 1 uM after 48 hrs by Annexin V-FITC/propidium iodide staining-based flow cytometry. The format is functional, cell-based. The method, boiled down: as §2
The subject of data set [11] is SK-MEL-28. In words: Induction of apoptosis in human SK-MEL-28 cells assessed as increase in necrotic cells at 0.1 to 1 uM after 48 hrs by Annexin V-FITC/propidium iodide staining-based flow cytometry. The format is functional, cell-based. The method, boiled down:
as §2

Data set [12] concerns HUVEC. In words: Induction of apoptosis in HUVEC at 0.1 to 1 uM after 48 hrs by Annexin V-FITC/propidium iodide staining-based flow cytometry. The class given is cell-based. Particulars: human. The method, boiled down:
as §2

Data set [13] deals with HUVEC. Description: Induction of apoptosis in HUVEC assessed as increase in late apoptotic cells at 0.1 to 1 uM after 48 hrs by Annexin V-FITC/propidium iodide staining-based flow cytometry. The class given is cell-based. Particulars: human. The method, boiled down:
as §2

Data set [14] relates to HUVEC. Description: Induction of apoptosis in HUVEC assessed as increase in necrotic cells at 0.1 to 1 uM after 48 hrs by Annexin V-FITC/propidium iodide staining-based flow cytometry. The class given is cell-based. Particulars: human. In a few lines:
as §2

Activity calls are given as the source filed them. The rule behind the calls is not given here.

Regarding `CC(C)[C@@H]1NC(=O)[C@H](C)OC(=O)[C@@H](C(C)C)NC(=O)[C@@H](C(C)C)OC(=O)[C@H](C(C)C)NC(=O)[C@H](C)OC(=O)[C@@H](C(C)C)NC(=O)[C@@H](C(C)C)OC(=O)[C@H](C(C)C)NC(=O)[C@H](C)OC(=O)[C@@H](C(C)C)NC(=O)[C@@H](C(C)C)OC1=O` [VALINOMYCIN], the outcome in the data set with SK-MEL-28 [1] was Active. Further, in the data set on HUVEC [2], the Activity result is “Toxic”.

With `COC(=O)[C@H](Cc1ccc(O)c(-c2ccc(OC)cc2)c1)NC(=O)[C@H](Cc1ccc(O)c(-c2ccc(OC)cc2)c1)NC(=O)OC(C)(C)C`, the outcome with SK-MEL-28 [3], with SK-MEL-28 [6], in the data set with SK-MEL-28 [10] and in the data set with SK-MEL-28 [11] was inactive. Also, the result in the data set on SK-MEL-28 [4] and with SK-MEL-28 [8] was Active. Also, the Activity entry in the data set on HUVEC [5], in the data set on HUVEC [7], with HUVEC [9], in the data set on HUVEC [12], in the data set with HUVEC [13] and with HUVEC [14] was “Non-toxic” in each case.
